Calls of active or inactive are those of the source. The calls are words filed in the database; no cut-off is given here.
Tests used:
[1] = Stabilization of AGTGAGAGTGAGAGAGAGAGTGAGAGTGAGAGTGA ssDNA (unknown origin) assessed as change in melting temperature at 16 uM after 16 hrs in presence of 100 mM K+ by CD spectra analysis
Outline: (§1)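 CD: oligos at 4 μM final in 10 mM lithium cacodylate pH 7.4, 100 mM KCl, annealed 95 °C 5 min then 4 h room temperature; duplex from equimolar strands. Ligand 16 μM final, 16 h room temperature. Spectra 230−320 nm, 5 mm cell, two scans averaged at 20 °C, buffer-subtracted; melting from spectra 20−90 °C in 5 °C steps.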

CWR22R [2] = assay: Synergistic cytotoxicity against human 22Rv1 cells expressing full length androgen receptor H875Y point mutant assessed as combination index for reduction in cell viability measured at ED50 Enzalutamide at 0.001 to 0.1 uM after 72 hrs by MTS assay based Chou and Talay's plot analysis; type: functional
Outline: (§2)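 Cells in RPMI-1640 with 10% fetal calf serum were exposed to ligand (0.001−0.1 μM) plus enzalutamide (0.5−50 μM) at a fixed ratio, five concentrations, for 72 h at 37 °C, 5% CO2. Viability read by MTS absorbance at 490 nm after 4 h. Combination index computed at ED50 and ED75 by the Chou–Talalay method.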

Quadruplex DNA [3] = assay: Stabilization of AR G-quadruplex oligonucleotide in human 22Rv1 cells assessed as down-regulation of MAX mRNA expression at IC50 after 48 hrs by RT-PCR analysis; type: cell-based
Outline: (§3)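 Transcripts quantified by TaqMan real-time PCR with RNaseP as normalizer; relative quantity versus untreated cells by the 2−ΔΔCt method. Panel genes measured with a 92-gene cancer-mechanism TaqMan array.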

PC-3 [4] = assay: Cytotoxicity against human PC3 cells assessed as reduction in cell viability after 48 hrs by MTS assay; type: functional, cell-based; conditions: PC-3, 48 h
Outline: (§4)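 Cells kept in RPMI-1640 with 10% fetal calf serum, 37 °C, 5% CO2. Seeded, after 24 h treated with 0.0001, 0.001, 0.01, 0.1, 1 and 10 μM compound (DMSO stocks freshly diluted in medium) for 48 h. MTS added 4 h, absorbance 490 nm; IC50 from curves of % viability inhibition versus DMSO-treated cells against log concentration.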

CWR22R [5] = assay: Synergistic cytotoxicity against human 22Rv1 cells expressing full length androgen receptor H875Y point mutant assessed as ED75 for Enzalutamide at 0.001 to 0.1 uM after 72 hrs by MTS assay; type: functional; outline: as §2
Quadruplex DNA [6] = assay: Stabilization of AR G-quadruplex oligonucleotide in human 22Rv1 cells assessed as reduction in basal AKT1 levels at IC50 after 48 hrs by Western immunoblot assay; type: cell-based
Quadruplex DNA [7] = assay: Stabilization of AR G-quadruplex oligonucleotide in human 22Rv1 cells assessed as down-regulation of CCND1 mRNA expression at IC50 after 48 hrs by RT-PCR analysis; type: cell-based; outline: as §3
Quadruplex DNA [8] = assay: Stabilization of AR G-quadruplex oligonucleotide in human 22Rv1 cells assessed as up-regulation of WNT1 mRNA expression at IC50 after 48 hrs by RT-PCR analysis; type: cell-based; outline: as §3
PC-3 [9] = assay: Synergistic cytotoxicity against human PC3 cells assessed as combination index for reduction in cell viability measured at ED50 Enzalutamide at 0.001 to 0.1 uM after 72 hrs by MTS assay based Chou and Talay's plot analysis
Quadruplex DNA [10] = assay: Stabilization of AR G-quadruplex oligonucleotide in human LNCAP cells assessed as down-regulation of KLK3 mRNA expression at IC50 after 72 hrs by RT-PCR analysis; type: cell-based
Outline: (§5)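 Cells grown in RPMI-1640 with 10% fetal calf serum, 37 °C, 5% CO2, treated at an equitoxic concentration. Transcripts quantified by TaqMan real-time RT-PCR, normalized to RNaseP, expressed as relative quantity versus untreated cells (calibrator) by the 2−ΔΔCt method.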

CWR22R [11] = assay: Cytotoxicity against human 22Rv1 cells expressing full length androgen receptor H875Y point mutant assessed as reduction in cell viability after 48 hrs by MTS assay; type: functional, cell-based; conditions: 22Rv1, 48 h; outline: as §4
Quadruplex DNA [12] = assay: Stabilization of AR G-quadruplex oligonucleotide in human 22Rv1 cells assessed as down-regulation of CCNE1 mRNA expression at IC50 after 48 hrs by RT-PCR analysis; type: cell-based; outline: as §3
Quadruplex DNA [13] = assay: Stabilization of 5'-FAM/3'-TAMRA labelled AR1 G-quadruplex oligonucleotide (unknown origin) assessed as change in melting temperature t1/2 at 1 uM after 16 hrs in presence of 100 mM K+ by FRET assay; type: nucleic-acid assay
Outline: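 FRET melting: FAM/TAMRA dual-labelled oligos (0.25 μM) folded in 10 mM lithium cacodylate pH 7.4 with 100 mM KCl (95 °C 5 min, cooled 4 h); ligand added at 1 μM final, 16 h room temperature. FAM emission followed 30−95 °C at 1 °C/min; curves normalized 0 to 1, T1/2 at 0.5 fraction.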

Quadruplex DNA [14] = assay: Stabilization of AR G-quadruplex oligonucleotide in human PC3 cells assessed as up-regulation of WNT1 mRNA expression at IC50 after 48 hrs by RT-PCR analysis; type: cell-based
Outline: (§6)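 PC-3 cells (RPMI-1640, 10% fetal calf serum) exposed at an equitoxic concentration. Expression of 92 cancer-mechanism genes measured on TaqMan Arrays. Change versus untreated cells computed by 2−ΔΔCt, with RNaseP as normalizer.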

Quadruplex DNA [15] = assay: Stabilization of AR G-quadruplex oligonucleotide in human DU145 cells assessed as up-regulation of WNT1 mRNA expression at IC50 after 48 hrs by RT-PCR analysis; type: cell-based; outline: as §3
Quadruplex DNA [16] = assay: Stabilization of AR G-quadruplex oligonucleotide in human 22Rv1 cells assessed as regulation of ERBB2 mRNA expression at IC50 after 48 hrs by RT-PCR analysis; type: cell-based; outline: as §3
[17] = Drug uptake in human PC3 cells at 160 nM after 24 hrs by DAPI staining-based fluorescence microscopic analysis; type: ADME, cell-based; conditions: pc-3, 24 h, 0.16 µM
Quadruplex DNA [18] = assay: Stabilization of AR G-quadruplex oligonucleotide in human LNCAP cells assessed as reduction in AR mRNA expression at IC50 after 72 hrs by RT-PCR analysis; type: cell-based; outline: as §5
Quadruplex DNA [19] = assay: Stabilization of AR3 G-quadruplex oligonucleotide (unknown origin) assessed as melting temperature at 16 uM after 16 hrs in presence of 100 mM K+ by CD spectra analysis (reference value: 78.8 +/- 1.7 degreeC); type: nucleic-acid assay
Quadruplex DNA [20] = assay: Stabilization of AR G-quadruplex oligonucleotide in human DU145 cells assessed as down-regulation of ITGB3 mRNA expression at IC50 after 48 hrs by RT-PCR analysis; type: cell-based; outline: as §3
Quadruplex DNA [21] = assay: Stabilization of AR G-quadruplex oligonucleotide in human PC3 cells assessed as down-regulation of BAX mRNA expression at IC50 after 48 hrs by RT-PCR analysis; type: cell-based; outline: as §6
[22] = Stabilization of AGTGAGAGTGAGAGAGAGAGTGAGAGTGAGAGTGA/TCACTCTCACTCTCACTCTCTCTCTCACTCTCACT dsDNA (unknown origin) assessed as assessed as effect on conformational change at 16 uM after 16 hrs in presence of 100 mM K+ by CD spectra analysis; outline: as §1

ΔTm [1]: 4.7 °C
ΔTm (Quadruplex DNA [13]): 20.5 °C
Drug uptake [17]: Active
Tm (Quadruplex DNA [19]): > 90 °C
Activity [22]: inactive
SMILES: CN(C)CCCn1c(=O)c2ccc3c(=O)n(CCCN(C)C)c(=O)c4c5[nH]c6ccccc6[nH]c5c(c1=O)c2c34.Cl.Cl
CI (CWR22R [2]): <1
Activity (Quadruplex DNA [3]): Active
IC50 (PC-3 [4]): 180 nM
ED75 (CWR22R [5]): 370 nM
Activity (Quadruplex DNA [6]): Active
Activity (Quadruplex DNA [7]): Active
Activity (Quadruplex DNA [8]): Active
CI (PC-3 [9]): >1
Activity (Quadruplex DNA [10]): inactive
IC50 (CWR22R [11]): 10 nM
Activity (Quadruplex DNA [12]): Active
Activity (Quadruplex DNA [14]): Active
Activity (Quadruplex DNA [15]): Active
Activity (Quadruplex DNA [16]): Active
Activity (Quadruplex DNA [18]): inactive
Activity (Quadruplex DNA [20]): Active
Activity (Quadruplex DNA [21]): Active
